Screens as filed in PubChem.
Rpn11 inh: blocks the human proteasome subunit Rpn11; O00487; human 26S proteasome, Ub4-pepOG fluorescence polarization; 20S core pre-blocked with epoxomicin; AID 588493; inhibition, % at 20 µM; hit rate 0.59% among 360,000;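 active = inhibition at 20 µM, scaled to each plate's controls, above about 33%, limit read from the data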
PP1 inh: blocks human PP1-alpha phosphatase, a PP5 counter-screen; hit rate 0.9% among 320,000; inhibition, % at 6.7 µM; purified PP1alpha, OMFP fluorescence; AID 2235; P62136;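 active = inhibition above the mean inhibition of all tested compounds plus 3 SD, computed separately for each screening campaign, cut at about 15% in these data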
CSN inh: blocks human CSN-mediated cullin deneddylation; AID 651999; hit rate 0.38% among 360,000; inhibition, % at 12.5 µM; Purified CSN, SCF-Nedd8-OG deneddylation, fluorescence polarization;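 active = pattern-corrected inhibition above about 35%, with an unprinted fluorescence ratio check between 0.5 and 1.5, limit read from the data, passing the limit was not always enough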;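 note: 0% = enzyme with substrate and 100% = substrate without enzyme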
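Assay system: HEK293T-derived human Csn5 enzyme; quantity: 0.24 nM enzyme; medium: Tris/NaCl/DTT buffer, pH 7.5; also added: substrate SCFSkp2-Nedd8OG, 10 nM; doses: 12.5 µM compound; schedule: 90 min reaction at room temperature; signal: FP; read-out: % inhibition of substrate cleavage by Csn5; benchmarks: substrate-only high control, full reaction low control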
TPT1 inh: C. albicans TPT1 enzyme inhibition. recombinant caTPT1, FP RNA substrate dephosphorylation. inhibition, % at 5 µM. hit rate 0.81% among 300,000;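 active = inhibition above the mean of all tested compounds plus 3 SD, set per screening campaign, cut at about 24% in these data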;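 note: plate controls were DMSO alone for no effect and ferristatin control at 100 nM for full effect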
HNF4A DNA FP: change in binding of human HNF4 alpha to DNA; HNF4a-FITC DNA binding, fluorescence polarization, 1 h; activity change, % at 10 µM; hit rate 0.3% among 360,000; AID 1224865; in the data active = activity change above about 30%, passing the limit was not always enough
Target sequence (P41235 whole entry, looked up): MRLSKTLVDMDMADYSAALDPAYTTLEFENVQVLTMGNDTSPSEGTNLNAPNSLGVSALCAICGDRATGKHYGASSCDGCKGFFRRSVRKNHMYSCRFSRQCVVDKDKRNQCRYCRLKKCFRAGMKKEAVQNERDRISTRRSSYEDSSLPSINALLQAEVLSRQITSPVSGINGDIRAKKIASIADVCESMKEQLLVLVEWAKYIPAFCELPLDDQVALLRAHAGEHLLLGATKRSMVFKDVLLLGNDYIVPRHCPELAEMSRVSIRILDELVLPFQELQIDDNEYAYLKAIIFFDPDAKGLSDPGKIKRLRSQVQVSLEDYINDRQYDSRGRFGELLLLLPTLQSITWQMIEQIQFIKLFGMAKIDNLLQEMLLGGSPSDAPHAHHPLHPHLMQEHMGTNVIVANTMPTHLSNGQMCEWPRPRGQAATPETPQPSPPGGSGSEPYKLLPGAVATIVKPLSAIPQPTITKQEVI
NadD block: blocks S. aureus nicotinate mononucleotide adenylyltransferase; hit rate 0.78% among 360,000; purified NadD enzyme, colorimetric absorbance read-out; inhibition, % at 20 µM; in the data active = inhibition above about 26%
Numbers without * were called inactive; x = no result given; + = active, no number; ! = not confirmed by another sample. Sampled rows, rich in hits. Any-hit rate of the full collection: about 2.7%.

SMILES	Rpn11 inh	PP1 inh	CSN inh	TPT1 inh	HNF4A DNA FP	NadD block
CC1CCCN(S(=O)(=O)c2ccc(C(=O)Nc3nnc(-c4ccco4)o3)cc2)C1 (centres undefined)	5.9	16.9*	3.7	-1.4	-0.8	22.2
COc1ccc(C2=NN(C(=O)c3cccc([N+](=O)[O-])c3)C(c3cccc([N+](=O)[O-])c3)C2)cc1 (centres undefined)	-4.2	1.2	1.9	1.3	0.8	1.8
COC(=O)[C@@H](CC(C)C)NS(=O)(=O)N(Cc1ccccc1)[C@@H](CC(C)C)C(=O)OC	0.9	2.4	1.9	x	5.5	-7.6
S=c1[nH]nc(-c2ccco2)n1/N=C/C=C/c1ccco1	-0.3	0.6	38.2*	-0.3	-16.2	-2.6
COC(=O)c1c[nH]c(=S)n1Cc1ccccc1	1.7	x	1.8	x	2.1	-1.2
Cc1sc2c(c1C)C(=O)/C(=C\Nc1ccncc1)S(=O)(=O)N2C	4.9	-2.0	35.0*	-1.7	6.5	-5.3
NC(N)=N/N=C/c1ccccc1	2.6	-0.8	1.5	-1.1	-2.6	-3.5
CCc1ccccc1NC(=O)COC(=O)c1cccs1	-2.7	-0.9	-1.2	0.8	1.1	3.3
N=C1S/C(=C\c2ccccc2)C(=O)N1c1ccc(F)cc1	1.4	-2.1	0.8	-1.8	-0.6	12.9
Cc1cc(N2C(=O)C(O)=C(C(=O)c3cc4ccccc4o3)C2c2cccc(Cl)c2)no1 (centres undefined)	13.1	27.5*	12.0	22.0	1.1	13.8
O=c1cc(O)nc(SCc2ccccc2)n1-c1ccccc1	9.3	16.8*!	-11.3	1.3	-1.7	-12.8
NC(N)=N/N=C/c1ccc(OCc2ccccc2Cl)cc1	3.2	16.7*	4.9	0.5	6.1	-1.6
COc1ccc(C(C)=O)c2c(O)cccc12	-2.8	3.4	-4.3	-1.6	2.0	1.8
O=S(=O)(CCc1ccccc1)CS(=O)(=O)CCc1ccccc1	-3.2	x	-2.9	x	-1.9	-3.1
c1ccc(CNc2c3c(nc4ncnn24)CCC3)cc1	39.5	-3.9	3.7	-3.7	62.8*	-7.1
COC(=O)c1ccccc1NC(=O)CSc1nc(N)cc(N)n1	-5.3	-1.3	3.3	-1.0	-4.4	2.8
COc1cc(OC)cc(C(=O)NC(C)CNc2ccc(Cl)cc2[N+](=O)[O-])c1 (centres undefined)	1.9	-0.1	-5.8	-1.7	0.5	-15.1
COc1ccc(Cl)cc1NC(=O)CN1c2ccccc2CC1C (centres undefined)	7.3	-1.0	-1.0	-0.2	32.6*	-2.1
COc1cc2c(cc1OC)CN(C(=O)CN1CCN(S(=O)(=O)c3ccc(C)c(C)c3)CC1)CC2	1.2	-2.5	2.1	0.0	-1.9	17.5
COc1ccc(OC)c(-c2cc(C(=O)Nc3sc4c(c3C#N)CCC(C)C4)c3ccccc3n2)c1 (centres undefined)	6.4	1.0	-1.3	0.0	2.5	14.9
COc1ccc(-c2ccc(-c3noc(-c4ccccc4OC)n3)c(OC)n2)cc1	23.1	8.7	-2.3	11.9	43.5*	-8.9
Cc1nn(C)c(C(=O)N/N=C/c2cccnc2)c1Br	3.9	-0.1	-0.5	1.7	2.4	-0.3
O=C1NN(c2ccccc2)C(=O)/C1=C/c1ccc(Sc2ccc(Cl)cc2)o1	1.2	1.5	9.0	3.3	-17.2	52.4*
Cc1cc(OCC(=O)NCCN2CCOCC2)c2c(C)c(C)c(=O)oc2c1	4.9	-2.5	-3.8	-1.1	-0.3	1.8
CCCCn1c(-c2cccc3ccccc23)nc2cc3[nH]c(=O)c(C(C)C)nc3cc21	21.2	16.0*	-0.7	3.5	16.1	13.7
SMILES	Rpn11 inh	PP1 inh	CSN inh	TPT1 inh	HNF4A DNA FP	NadD block
COc1cccc(C2CC(c3ccccc3)=NN2S(=O)(=O)c2ccc(C)cc2)c1OC (centres undefined)	x	0.8	76.1*	4.4	126.8	0.2
Cc1ccccc1/C=N/n1c(-c2ccccn2)n[nH]c1=S	3.9	0.1	-0.8	-2.4	1.8	4.0
COC(=O)c1ccc(C2C(C(=O)c3cc4ccccc4o3)=C(O)C(=O)N2CCN2CCOCC2)cc1 (centres undefined)	0.6	1.5	-0.8	3.4	2.5	0.8
Cc1cn([C@H]2C[C@H](O)[C@@H](CNC(=O)[C@H](N)C3CC3)O2)c(=O)[nH]c1=O	0.3	x	-0.1	x	0.7	5.5
CC1CCN(S(=O)(=O)c2ccc(C(=O)Nc3nnc(-c4ccccn4)o3)cc2)CC1	0.1	16.8*	3.6	-2.5	-0.2	15.8
CC(=O)c1ccc(OCc2cc(C(=O)NC3CCCCC3)no2)cc1	1.8	-2.9	4.5	0.7	-2.1	-4.3
Cc1cc(O)c(-c2cc(C(=O)NCc3ccc4c(c3)OCO4)[nH]n2)cc1C	5.7	16.4*	2.2	-3.9	-0.8	5.3
N#Cc1cc(Oc2cccc3cccnc23)c(-n2nnc3ccccc32)cc1C#N	-3.8	15.8*	2.8	4.1	2.7	7.9
Nc1c(S(=O)(=O)c2cccs2)c2nc3ccccc3nc2n1/N=C/c1cccc(O)c1	2.2	2.2	3.9	0.7	-0.2	45.3*
CCC(/C=C1\Oc2ccc(OC)cc2N1C)=C\c1sc2ccccc2[n+]1CCCS(=O)(=O)[O-]	x	x	73.2*	x	169.7	0.8
C#CCOCCOCCOCCNc1nc(N2CCN(C(=O)[C@H]([C@@H](C)CC)n3cc(CCC(=O)O)nn3)CC2)nc(N2CCN(C(=O)[C@H](CCCCN)n3cc(CC(C)O)nn3)CC2)n1 (some centres undefined)	-12.0	x	-3.5	x	1.3	-1.6
Cc1ccccc1N(CC(=O)NC1CCCCC1)C(=O)CCC(=O)Nc1nccs1	-2.8	17.2*	0.5	-0.2	0.1	-2.7
Cc1cc(Nc2ccc(Cl)cc2)nc(NCc2ccccc2)n1	-16.3	17.1*	-6.3	0.3	-1.0	11.6
O=C1CSC(=S)N1N=Cc1c(O)ccc2ccccc12	x	x	27.6	x	93.1*	33.7*
COc1cc(C2c3c([nH]c(=O)[nH]c3=O)Nc3ccc4ccccc4c32)cc(OC)c1OC (centres undefined)	-0.8	6.0	66.2*	1.8	-4.9	6.9
CN1CCN(c2nc(-c3cccc([N+](=O)[O-])c3)nc3ccccc23)CC1	2.0	-1.3	44.0*	-2.3	-2.5	-9.5
C[C@H](NC(=O)c1ccco1)C(=O)Nc1nc(-c2ccccn2)cs1	3.3	x	9.1	x	-1.6	0.5
O=C(CCNC(=O)C1CCN(S(=O)(=O)c2ccccc2)CC1)NCc1cccc(C(F)(F)F)c1	-2.8	-7.8	2.4	-3.0	38.4*	2.7
Cc1c(-c2ccc(F)cc2)nc(N)c(C#N)c1-c1ccco1	x	-1.2	17.5	14.8	39.1*	1.5
